Assay results published in ChEMBL document CHEMBL2203196, “Synthesis, antiproliferative and apoptotic activities of N-(6(4)-indazolyl)-benzenesulfonamide derivatives as potential anticancer agents” (Eur J Med Chem, 2012).
Active and inactive are the calls of the source. No cut-off for these calls is given here.

Assays:
[1] = system: A2780; assay: Upregulation of p53 expression in human A2780 cells at IC50 after 24 hrs by Western blot analysis; type: functional, cell-based
Method in brief: (§1)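 A2780 cells treated at IC₅₀ and harvested at 24, 48, 72 h; lysed 30 min at 4 °C in 1% Triton X-100, 0.15 M NaCl, 10 mM Tris pH 7.4 with protease inhibitors; Bradford protein assay; 50 µg protein resolved on 12% SDS-PAGE, transferred to nitrocellulose, Ponceau S loading check, blocked overnight 2% BSA in TBST at 4 °C, probed for p53 or bax.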

[2] = system: P388; assay: Induction of apoptosis in mouse P388 cells assessed as change in nuclear morphology at IC50 after 3 days by DAPI staining-based fluorescence microscopy relative to control; type: functional
Method in brief: (§2)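 Cells plated at 5000–10000/well, left 6–8 h, then treated at MTT-derived IC₅₀ or IC₉₀; washed in cold PBS, fixed in 70% ethanol at 4 °C, stained with DAPI just before microscopy; percent apoptotic segmented nuclei scored against untreated controls; mean ± SD of 4–6 data.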

[3] = system: A2780; assay: Induction of apoptosis in human A2780 cells assessed as change in nuclear morphology at IC50 after 3 days by DAPI staining-based fluorescence microscopy relative to control; type: functional; method in brief: as §2
[4] = system: P388; assay: Cytotoxicity against mouse P388 cells after 72 hrs by MTT assay; type: functional, cell-based; details: P388, 72 h
Method in brief: (§3)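 Cells plated at 900–1800/well for exponential growth, centrifuged 275 g 2 min, left 6–8 h, then exposed 72 h to at least 5 concentrations (1:10 serial dilutions) in duplicate; MTT read-out; IC₅₀ from single concentration–response curves; mean ± SD of 3–9 experiments.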

[5] = system: A2780; assay: Cell cycle arrest in human A2780 cells assessed as accumulation at S phase at 6.8 to 102.3 uM after 72 hrs by propidium iodide staining-based FACS flow cytometry (reference value: 25.9 +/- 4.7 %); type: functional
[6] = system: A2780; assay: Cell cycle arrest in human A2780 cells assessed as accumulation at G2/M phase at IC50 after 72 hrs by propidium iodide staining-based FACS flow cytometry (reference value: 23.1 +/- 2.5 %); type: functional
[7] = system: A2780; assay: Induction of apoptosis in human A2780 cells assessed as change in nuclear morphology at > 200 uM after 3 days by DAPI staining-based fluorescence microscopy relative to control; type: functional; method in brief: as §2
[8] = system: A2780; assay: Cell cycle arrest in human A2780 cells assessed as accumulation at G2/M phase at 6.8 to 102.3 uM after 72 hrs by propidium iodide staining-based FACS flow cytometry (reference value: 23.1 +/- 2.5 %); type: functional
[9] = system: A549; assay: Cytotoxicity against human A549 cells after 72 hrs by MTT assay; type: functional, cell-based; details: A549, 72 h; method in brief: as §3
[10] = system: A549; assay: Induction of apoptosis in human A549 cells assessed as change in nuclear morphology at IC50 after 3 days by DAPI staining-based fluorescence microscopy relative to control; type: functional; method in brief: as §2
[11] = system: A2780; assay: Cell cycle arrest in human A2780 cells assessed as accumulation at G0/G1 phase at 6.8 to 102.3 uM after 72 hrs by propidium iodide staining-based FACS flow cytometry (reference value: 51 +/- 6.2 %); type: functional
[12] = system: A2780; assay: Cell cycle arrest in human A2780 cells assessed as cells with > 4n chromosomes at 6.8 to 102.3 uM after 72 hrs by propidium iodide staining-based FACS flow cytometry; type: functional
[13] = system: A2780; assay: Cell cycle arrest in human A2780 cells assessed as accumulation at S phase at IC50 after 72 hrs by propidium iodide staining-based FACS flow cytometry (reference value: 25.9 +/- 4.7 %); type: functional
[14] = system: A549; assay: Induction of apoptosis in human A549 cells assessed as change in nuclear morphology at > 200 uM after 3 days by DAPI staining-based fluorescence microscopy relative to control; type: functional; method in brief: as §2
[15] = system: P388; assay: Induction of apoptosis in mouse P388 cells assessed as change in nuclear morphology at 0.97 to 957 uM after 3 days by DAPI staining-based fluorescence microscopy relative to control; type: functional; method in brief: as §2
[16] = system: A2780; assay: Cytotoxicity against human A2780 cells after 72 hrs by MTT assay; type: functional, cell-based; details: A2780, 72 h; method in brief: as §3
[17] = system: A2780; assay: Upregulation of Bax expression in human A2780 cells at IC50 after 48 hrs by Western blot analysis; type: functional, cell-based; method in brief: as §1
[18] = system: A2780; assay: Cell cycle arrest in human A2780 cells assessed as accumulation at G0/G1 phase at IC50 after 72 hrs by propidium iodide staining-based FACS flow cytometry (reference value: 51 +/- 6.2 %); type: functional
[19] = system: A2780; assay: Induction of apoptosis in human A2780 cells assessed as change in nuclear morphology at 0.97 to 957 uM after 3 days by DAPI staining-based fluorescence microscopy relative to control; type: functional; method in brief: as §2
[20] = system: A549; assay: Induction of apoptosis in human A549 cells assessed as change in nuclear morphology at 0.97 to 957 uM after 3 days by DAPI staining-based fluorescence microscopy relative to control; type: functional; method in brief: as §2

SMILES	Activity [1]	Activity [2] [%]	Activity [3] [%]	IC50 [4] [µM]	Activity [5] [%]	Activity [6] [%]	Activity [7] [%]	Activity [8] [%]	IC50 [9] [µM]	Activity [10] [%]	Activity [11] [%]	Activity [12] [%]	Activity [13] [%]	Activity [14] [%]	Activity [15] [%]	IC50 [16] [µM]	Activity [17]	Activity [18] [%]	Activity [19] [%]	Activity [20] [%]
C=CCn1cc2ccc(NS(=O)(=O)c3ccc(C)cc3)cc2n1	Active	30	19.3	4.41	5.5	24.2	66.5	72.7	11.9	51.2	10.8	11.1	9.8	29.2	68.7	4.89	Active	66	–	–
CCOc1ccc(NS(=O)(=O)c2ccc(OC)cc2)c2c(Cl)n[nH]c12	Active	47.3	23.3	0.58	8.4	26.9	–	69.6	5.83	34.8	10.8	11.3	10.4	–	98	1.23	Active	62.7	36.8	64.5
Cc1ccc(S(=O)(=O)Nc2cccc3[nH]ncc23)cc1	–	–	–	85.5	–	–	–	–	> 100	–	–	–	–	–	–	> 100	–	–	–	–
Cc1ccc(S(=O)(=O)Nc2ccc3c[nH]nc3c2)cc1	–	–	–	71.3	–	–	–	–	> 100	–	–	–	–	–	–	86.6	–	–	–	–
CCOc1ccc(NS(=O)(=O)c2ccc(C)cc2)c2cn(C)nc12	–	10.3	33.5	4.19	13.7	29.3	51.5	64.5	14.4	22.3	9.9	12	27.3	54.3	94.3	8.34	–	43.5	–	–
Cc1ccc(S(=O)(=O)Nc2cccc3c2cnn3C)cc1	Active	37.3	7.3	3.4	15	23.7	24	69.2	6.88	28	9.1	6.8	11.3	41.2	91.3	6.62	inactive	65	–	–
CCOc1ccc(NS(=O)(=O)c2ccc(C)cc2)c2cn[nH]c12	–	–	–	43.5	–	–	–	–	58.5	–	–	–	–	–	–	55.1	–	–	–	–
CCOc1ccc(NS(=O)(=O)c2ccc(C)cc2)c2c(Br)n[nH]c12	Active	9.8	12.8	5.21	10.3	24.3	–	71.5	17.5	2.8	10.2	8.1	14.2	–	87.5	10.5	Active	61.5	34.3	32.3
COc1ccc(S(=O)(=O)Nc2cccc3[nH]nc(Cl)c23)cc1	Active	11.5	23.6	0.5	7.8	25.9	–	70.1	1.83	34.3	9.4	12.8	18	–	74	0.86	Active	56.1	46.6	70.8
Cc1ccc(S(=O)(=O)Nc2cccc3[nH]nc(Br)c23)cc1	–	–	–	53.9	–	–	–	–	82.4	–	–	–	–	–	–	70.9	–	–	–	–
CCOc1ccc(NS(=O)(=O)c2ccc(C)cc2)c2[nH]ncc12	Active	19	12.5	5.7	8.2	33.7	27	71.4	25.1	18.8	8.9	11.6	12.6	–	56	8	Active	53.7	–	24.9
Cc1ccc(S(=O)(=O)Nc2ccc3c(Br)n[nH]c3c2)cc1	–	–	–	66.6	–	–	–	–	> 100	–	–	–	–	–	–	101	–	–	–	–
Cc1ccc(S(=O)(=O)Nc2ccc3c(Br)nn(S(=O)(=O)c4ccc(C)cc4)c3c2)cc1	–	–	–	51.3	–	–	–	–	104	–	–	–	–	–	–	74.7	–	–	–	–
C=CCn1cc2ccc(NS(=O)(=O)c3ccc(C)cc3)c(OCC)c2n1	–	–	–	68.9	–	–	–	–	> 100	–	–	–	–	–	–	> 100	–	–	–	–
C=CCn1ncc2c(NS(=O)(=O)c3ccc(C)cc3)ccc(OCC)c21	–	–	–	51.8	–	–	–	–	100	–	–	–	–	–	–	61.6	–	–	–	–
